Data reported in ChEMBL document CHEMBL1142953, “Calcitonin gene-related peptide analogues with aza and indolizidinone amino acid residues reveal conformational requirements for antagonist activity at the human calcitonin gene-related peptide 1 receptor” (J Med Chem, 2007).
pIC50: −log10 of the molar value. Active and inactive are the calls of the source. The calls are words filed in the database; no cut-off is given here. Where a SMILES comes first, the peptide text is derived from it.

How the values were obtained:
Type in all cases: functional, cell-based
[1] = target: Calcitonin gene-related peptide type 1 receptor (Homo sapiens) (UniProt Q16602); test: (§1) Antagonist activity against human CGRP1 expressed in HEK293 cells assessed as inhibition of human alpha-CGRP-promoted cAMP production; parameters: concentration or dose not given beside the values; settings: concentration not given here
Chain of Calcitonin gene-related peptide type 1 receptor (Homo sapiens) (Q16602 whole entry): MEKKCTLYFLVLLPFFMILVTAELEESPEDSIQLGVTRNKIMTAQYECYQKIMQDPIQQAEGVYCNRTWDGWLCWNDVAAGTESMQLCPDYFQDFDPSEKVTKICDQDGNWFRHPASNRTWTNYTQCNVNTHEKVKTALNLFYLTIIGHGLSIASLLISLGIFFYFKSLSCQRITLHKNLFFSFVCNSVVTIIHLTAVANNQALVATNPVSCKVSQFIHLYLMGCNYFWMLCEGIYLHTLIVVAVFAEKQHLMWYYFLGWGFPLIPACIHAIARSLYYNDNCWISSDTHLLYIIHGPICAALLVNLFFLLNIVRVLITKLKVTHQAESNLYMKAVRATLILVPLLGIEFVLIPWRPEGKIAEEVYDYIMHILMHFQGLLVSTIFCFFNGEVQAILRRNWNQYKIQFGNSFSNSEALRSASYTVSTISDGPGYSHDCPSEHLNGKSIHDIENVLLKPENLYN
Summary of the method: (§2)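 HEK293 cells stably expressing CRLR, seeded at 5000 cells/well. Cells preincubated with peptide analogues for 15 min at 37 °C, then stimulated with 0.5 nM α-CGRP for 15 min at 37 °C. cAMP measured with a fluorescence-based kit. Peptides tested up to 100 µM. At least three independent experiments in triplicate, analysed by nonlinear curve fitting; mean ± SEM.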

[2] = target: Calcitonin gene-related peptide type 1 receptor (Homo sapiens) (UniProt Q16602); test: Partial agonist activity at human CGRP1 expressed in HEK293 cells assessed by measuring cAMP production upto 1 uM
Summary of the method: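 HEK293 cells stably expressing CRLR were exposed to CGRP27-37 analogues up to 1 µM without α-CGRP. cAMP production was measured with a fluorescence-based kit as the read-out.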

[3] = target: Calcitonin gene-related peptide type 1 receptor (Homo sapiens) (UniProt Q16602); test: Antagonist activity against human CGRP1 expressed in HEK293 cells assessed as inhibition of human alpha-CGRP-promoted cAMP production upto 100 uM; summary of the method: as §2
[4] = target: Calcitonin gene-related peptide type 1 receptor (Homo sapiens, UniProt O60894+Q16602); test: as §1; summary of the method: as §2
Chain of Calcitonin gene-related peptide type 1 receptor (Q16602 whole entry, one chain of several): as the sequence (Q16602 whole entry) above

Row | Compound | inhibition [1] [%] | Activity [2] | Activity [3] | pIC50 [4]
1 | CC(C)[C@H](NC(=O)[C@H](CC(=O)O)NC(=O)[C@@H](NC(=O)[C@@H]1CCCN1C(=O)[C@@H](NC(=O)[C@H](N)Cc1ccccc1)C(C)C)[C@@H](C)O)C(=O)NCC(=O)N1CCC[C@H]1C(=O)NN(Cc1ccccc1)C(=O)N[C@@H](C)C(=O)N[C@@H](Cc1ccccc1)C(N)=O | 69 | inactive | – | –
2 | CC(C)[C@H](NC(=O)N(CC(=O)O)NC(=O)[C@@H](NC(=O)[C@@H]1CCCN1)[C@@H](C)O)C(=O)NCC(=O)N1CCC[C@H]1C(=O)N[C@@H](Cc1ccccc1)C(=O)N[C@@H](C)C(=O)N[C@@H](Cc1ccccc1)C(N)=O (HELM PEPTIDE1{P.T.[O=C(O)CN(N[*:1])C(=O)[*:2]].V.G.P.F.A.F.[am]}$$$$V2.0) | – | – | inactive | –
3 | CC(C)[C@H](NC(=O)[C@H](CC(=O)O)NC(=O)[C@@H](NC(=O)[C@@H]1CCCN1)[C@@H](C)O)C(=O)NCC(=O)N1CCCC1C(=O)N[C@@H](Cc1ccccc1)C(=O)N[C@H]1C[C@H]2C[C@@H](c3ccccc3)C[C@@H](C(N)=O)N2C1=O (stereo partly drawn) (HELM PEPTIDE1{P.T.D.V.G.[O=C(C1CCCN1[*:1])[*:2]].F.[NC(=O)[C@@H]1C[C@H](c2ccccc2)C[C@@H]2C[C@H](N[*:1])C(=O)N21]}$$$$V2.0) | – | – | inactive | –
4 | CC(C)[C@H](NC(=O)[C@@H](N)Cc1ccccc1)C(=O)N1CCC[C@@H]1C(=O)N[C@H](C(=O)N[C@@H](CC(=O)O)C(=O)N[C@H]1C[C@H]2CCC[C@@H](C(=O)N3CCC[C@H]3C(=O)N[C@@H](Cc3ccccc3)C(=O)N[C@@H](C)C(=O)N[C@@H](Cc3ccccc3)C(N)=O)N2C1=O)[C@H](C)O | – | inactive | inactive | –
5 | CC(C)[C@H](NC(=O)[C@H](CC(=O)O)NC(=O)[C@@H](NC(=O)[C@@H]1CCCN1C(=O)[C@@H](NC(=O)[C@@H](N)Cc1ccccc1)C(C)C)[C@@H](C)O)C(=O)NCC(=O)N[C@H]1CC[C@H]2CC[C@@H](C(=O)N[C@@H](C)C(=O)N[C@@H](Cc3ccccc3)C(N)=O)N2C1=O | – | inactive | inactive | –
6 | CC(C)[C@H](NC(=O)[C@H](CC(=O)O)NC(=O)[C@@H](NC(=O)[C@@H]1CCCN1C(=O)[C@@H](NC(=O)[C@@H](N)Cc1ccccc1)C(C)C)[C@@H](C)O)C(=O)N[C@H]1CC[C@H]2CC[C@@H](C(=O)N[C@@H](Cc3ccccc3)C(=O)N[C@@H](C)C(=O)N[C@@H](Cc3ccccc3)C(N)=O)N2C1=O | 70 | inactive | – | 6.97
7 | CC(C)[C@H](NC(=O)[C@@H](N)Cc1ccccc1)C(=O)N1CCC[C@H]1C(=O)N[C@H](C(=O)N[C@H]1C[C@H]2CCC[C@@H](C(=O)NCC(=O)N3CCC[C@H]3C(=O)N[C@@H](Cc3ccccc3)C(=O)N[C@@H](C)C(=O)N[C@@H](Cc3ccccc3)C(N)=O)N2C1=O)[C@H](C)O | – | inactive | inactive | –
8 | C[C@H](NC(=O)[C@H](Cc1ccccc1)NC(=O)[C@@H]1CCCN1C(=O)CNC(=O)[C@@H]1CC[C@@H]2CC[C@H](NC(=O)[C@@H](NC(=O)[C@@H]3CCCN3)[C@H](C)O)C(=O)N21)C(=O)N[C@@H](Cc1ccccc1)C(N)=O | – | – | inactive | –
9 | CC(C)[C@H](NC(=O)[C@H](CC(=O)O)NC(=O)[C@@H](NC(=O)[C@@H]1CCCN1C(=O)[C@@H](NC(=O)[C@@H](N)Cc1ccccc1)C(C)C)[C@@H](C)O)C(=O)NCC(=O)N1CCC[C@H]1C(=O)NN(Cc1ccccc1)C(=O)N[C@@H](C)C(=O)N[C@@H](Cc1ccccc1)C(N)=O | – | – | – | 5.24
10 | CC(C)[C@H](NC(=O)[C@H](CC(=O)O)NC(=O)[C@@H](NC(=O)[C@@H]1CCCN1C(=O)[C@@H](NC(=O)N(N)Cc1ccccc1)C(C)C)[C@@H](C)O)C(=O)NCC(=O)N1CCC[C@H]1C(=O)N[C@@H](Cc1ccccc1)C(=O)N[C@@H](C)C(=O)N[C@@H](Cc1ccccc1)C(N)=O | 69 | inactive | – | 6.23
11 | CC(C)[C@H](NC(=O)[C@H](CC(=O)O)NC(=O)[C@@H](NC(=O)[C@@H]1CCCN1C(=O)[C@@H](NC(=O)[C@H](N)Cc1ccccc1)C(C)C)[C@@H](C)O)C(=O)NCC(=O)N1CCC[C@H]1C(=O)N[C@@H](Cc1ccccc1)C(=O)NN(C)C(=O)N[C@@H](Cc1ccccc1)C(N)=O | 51 | inactive | – | –
12 | CC(C)[C@H](NC(=O)[C@H](CC(=O)O)NC(=O)[C@@H](NC(=O)C1CCCN1)[C@@H](C)O)C(=O)NCC(=O)N[C@H]1C[C@H]2C[C@@H](c3ccccc3)C[C@@H](C(=O)N[C@@H](C)C(=O)N[C@@H](Cc3ccccc3)C(N)=O)N2C1=O (stereo partly drawn) | – | – | inactive | –
13 | CC(C)[C@H](NC(=O)[C@H](CC(=O)O)NC(=O)[C@@H](NC(=O)[C@@H]1CCCN1C(=O)[C@@H](NC(=O)[C@@H](N)Cc1ccccc1)C(C)C)[C@@H](C)O)C(=O)NCC(=O)N[C@H]1C[C@H]2CCC[C@@H](C(=O)N[C@@H](C)C(=O)N[C@@H](Cc3ccccc3)C(N)=O)N2C1=O | – | inactive | inactive | –
14 | CC(C)[C@H](NC(=O)[C@H](CC(=O)O)NC(=O)[C@@H](NC(=O)[C@@H]1CCCN1)[C@@H](C)O)C(=O)NCC(=O)N1CCC[C@H]1C(=O)N[C@@H](Cc1ccccc1)C(=O)NN(C)C(=O)N[C@@H](Cc1ccccc1)C(N)=O (HELM PEPTIDE1{P.T.D.V.G.P.F.[CN(N[*:1])C(=O)[*:2]].F.[am]}$$$$V2.0) | – | – | inactive | –
15 | CC(C)[C@H](NC(=O)[C@H](CC(=O)O)NC(=O)[C@@H](NC(=O)[C@@H]1CCCN1C(=O)[C@@H](NC(=O)[C@@H](N)Cc1ccccc1)C(C)C)[C@@H](C)O)C(=O)N[C@H]1C[C@H]2CCC[C@@H](C(=O)N[C@@H](Cc3ccccc3)C(=O)N[C@@H](C)C(=O)N[C@@H](Cc3ccccc3)C(N)=O)N2C1=O | – | inactive | inactive | –
16 | CC(C)[C@H](NC(=O)[C@H](CC(=O)O)NC(=O)[C@@H](NC(=O)[C@@H]1CCCN1C(=O)[C@@H](NC(=O)[C@@H](N)Cc1ccccc1)C(C)C)[C@@H](C)O)C(=O)NCC(=O)N1CCC[C@H]1C(=O)N[C@@H](Cc1ccccc1)C(=O)NN(C)C(=O)N[C@@H](Cc1ccccc1)C(N)=O | – | – | – | 5.45
17 | CC(C)[C@H](NC(=O)[C@H](CC(=O)O)NC(=O)[C@@H](NC(=O)[C@@H]1CCCN1C(=O)[C@@H](NC(=O)[C@H](N)Cc1ccccc1)C(C)C)[C@@H](C)O)C(=O)NNC(=O)N1CCC[C@H]1C(=O)N[C@@H](Cc1ccccc1)C(=O)N[C@@H](C)C(=O)N[C@@H](Cc1ccccc1)C(N)=O | 70 | inactive | – | –
18 | CC(C)[C@H](NC(=O)[C@H](CC(=O)O)NC(=O)[C@@H](NC(=O)[C@@H]1CCCN1C(=O)[C@@H](NC(=O)[C@@H](N)Cc1ccccc1)C(C)C)[C@@H](C)O)C(=O)NCC(=O)N1CCC[C@@H]1C(=O)N[C@@H](Cc1ccccc1)C(=O)N[C@H]1C[C@H]2C[C@@H](c3ccccc3)C[C@@H](C(N)=O)N2C1=O | – | inactive | inactive | –

Further lines, results first:

Row | inhibition [1] [%] | Activity [2] | Activity [3] | pIC50 [4] | Compound
19 | – | – | inactive | – | CC(C)[C@H](NC(=O)[C@H](CC(=O)O)NC(=O)[C@@H](NC(=O)[C@@H]1CCCN1)[C@@H](C)O)C(=O)NCC(=O)N[C@H]1C[C@H]2CCC[C@@H](C(=O)N[C@@H](C)C(=O)N[C@@H](Cc3ccccc3)C(N)=O)N2C1=O
20 | – | inactive | inactive | – | CC(C)[C@H](NC(=O)[C@H](CC(=O)O)NC(=O)[C@@H](NC(=O)C1CCCN1C(=O)[C@@H](NC(=O)[C@@H](N)Cc1ccccc1)C(C)C)[C@@H](C)O)C(=O)NCC(=O)N[C@H]1C[C@H]2C[C@@H](c3ccccc3)C[C@@H](C(=O)N[C@@H](C)C(=O)N[C@@H](Cc3ccccc3)C(N)=O)N2C1=O (stereo partly drawn)
21 | – | – | inactive | – | CC(C)[C@H](NC(=O)[C@H](CC(=O)O)NC(=O)[C@@H](NC(=O)[C@@H]1CCCN1)[C@@H](C)O)C(=O)NCC(=O)N1CCC[C@H]1C(=O)NN(Cc1ccccc1)C(=O)N[C@@H](C)C(=O)N[C@@H](Cc1ccccc1)C(N)=O (HELM PEPTIDE1{P.T.D.V.G.P.[O=C(N(Cc1ccccc1)N[*:1])[*:2]].A.F.[am]}$$$$V2.0)
22 | 68 | – | – | 5.35 | CC(C)[C@H](NC(=O)[C@H](CC(=O)O)NC(=O)[C@@H](NC(=O)[C@@H]1CCCN1)[C@@H](C)O)C(=O)NCC(=O)N1CCCN1C(=O)N[C@@H](Cc1ccccc1)C(=O)N[C@@H](C)C(=O)N[C@@H](Cc1ccccc1)C(N)=O (HELM PEPTIDE1{P.T.D.V.G.[O=C(N1CCCN1[*:1])[*:2]].F.A.F.[am]}$$$$V2.0)
23 | – | – | inactive | – | CC(C)[C@H](NC(=O)[C@H](CC(=O)O)NC(=O)[C@@H](NC(=O)[C@@H]1CCCN1)[C@@H](C)O)C(=O)NNC(=O)N1CCC[C@H]1C(=O)N[C@@H](Cc1ccccc1)C(=O)N[C@@H](C)C(=O)N[C@@H](Cc1ccccc1)C(N)=O (HELM PEPTIDE1{P.T.D.V.[O=C(NN[*:1])[*:2]].P.F.A.F.[am]}$$$$V2.0)
24 | – | – | – | 7.17 | CC(C)[C@H](NC(=O)[C@H](CC(=O)O)NC(=O)[C@@H](NC(=O)[C@@H]1CCCN1C(=O)[C@@H](NC(=O)[C@@H](N)Cc1ccccc1)C(C)C)[C@@H](C)O)C(=O)NNC(=O)N1CCC[C@H]1C(=O)N[C@@H](Cc1ccccc1)C(=O)N[C@@H](C)C(=O)N[C@@H](Cc1ccccc1)C(N)=O
25 | 68 | inactive | – | – | CC(C)[C@H](NC(=O)[C@H](CC(=O)O)NC(=O)[C@@H](NC(=O)[C@@H]1CCCN1C(=O)[C@@H](NC(=O)[C@@H](N)Cc1ccccc1)C(C)C)[C@@H](C)O)C(=O)NCC(=O)N1CCC[C@H]1C(=O)N[C@@H](Cc1ccccc1)C(=O)N[C@@H](C)C(=O)N[C@@H](Cc1ccccc1)C(N)=O
26 | 81 | – | – | 6.11 | H-PTDVGPFAF-NH2
